# Results published in ChEMBL document CHEMBL5236601, “Development and Utility of a PAK1-Selective Degrader” (J Med Chem, 2022).
# The source made the active and inactive calls. No cut-off for these calls is given here.
# Assays:
# Assay type in all cases: functional, cell-based
# [1] = test system: OVCAR-3; test: Antiproliferative activity against human OVCAR-3 cells assessed as cell viability measured after 72 hrs incubation by MTT assay
# How it was run: (§1)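 Seeded at 2 x 10^3 cells/well overnight, then exposed to a range of concentrations for 72 hours (the figure legend states 96 hr). Cell viability read by MTT, with medium alone as blank. Triplicate wells, at least three independent experiments. IC50/EC50 from curve fitting, reported as means ± SD (n=3).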
# [2] = test system: MCF7; test: Antiproliferative activity against human MCF7 cells assessed as cell viability measured after 72 hrs incubation by MTT assay; how it was run: as §1
# [3] = test system: OMM-1; test: (§2) Antiproliferative activity against human OMM-1 cells assessed as cell viability measured after 72 hrs incubation by MTT assay; how it was run: as §1
# [4] = test system: HEY A8; test: (§3) Antiproliferative activity against human HeyA8 cells assessed as cell viability measured after 72 hrs incubation by MTT assay; how it was run: as §1
# [5] = as §2; details: OMM-1, 72 h; how it was run: as §1
# [6] = as §3; details: HEY A8, 72 h; how it was run: as §1
# [7] = test system: MCF7; test: Antiproliferative activity against human MCF7 cells assessed as effect on doxycycline-induced PAK1-specific shRNA mediated reduction in PAK1 expression by measuring reduction in cell index after 114 hrs
"EC50 ([1]; OVCAR-3, 72 h) [µM]","EC50 ([2]; MCF7, 72 h) [µM]",SMILES,Activity [1],Activity [2],Activity [3],Activity [4],EC50 [5] [µM],EC50 [6] [µM],Activity [7]
,,Nc1cccc2c1CN(C1CCC(=O)NC1=O)C2=O (centres undefined),inactive,inactive,inactive,inactive,,,
8.9,11.8,CC(C)NC(=O)N1CC[C@@H](NC2=Nc3cc(F)ccc3N(CC(F)F)c3ccc(Cl)cc32)C1,,,,,12,33.6,Active
